Results taken from ChEMBL document CHEMBL3085696, “Aurora isoform selectivity: design and synthesis of imidazo[4,5-b]pyridine derivatives as highly selective inhibitors of Aurora-A kinase in cells” (J Med Chem, 2013).
Calls of active or inactive are those of the source. No cut-off for these calls is given here.

Columns and labels:
[1] = target: T1, Aurora kinase A (Homo sapiens, UniProt O14965); test: Inhibition of N-terminal HIS-tagged aurora-A (unknown origin) using 5FAM-LRRASLG-CONH2 as substrate after 60 mins
T1 sequence (O14965 whole entry): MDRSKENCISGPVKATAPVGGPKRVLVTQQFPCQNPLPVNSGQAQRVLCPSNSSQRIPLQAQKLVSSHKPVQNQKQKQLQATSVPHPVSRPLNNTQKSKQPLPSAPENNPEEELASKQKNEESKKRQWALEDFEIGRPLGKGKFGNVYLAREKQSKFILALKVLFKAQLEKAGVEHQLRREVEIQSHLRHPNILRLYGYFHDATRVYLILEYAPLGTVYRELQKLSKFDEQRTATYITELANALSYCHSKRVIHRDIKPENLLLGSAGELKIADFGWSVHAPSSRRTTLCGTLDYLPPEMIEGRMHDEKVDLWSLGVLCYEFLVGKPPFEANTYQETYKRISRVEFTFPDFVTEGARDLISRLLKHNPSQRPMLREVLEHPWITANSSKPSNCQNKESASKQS
In short: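 Aurora-A (5 nM N-terminal His-tagged) incubated with 1.5 μM 5FAM-LRRASLG-CONH2 peptide and 20 μM ATP in 50 mM Tris pH 7.4, 200 mM NaCl, 5 mM MgCl2, 2 mM DTT, 0.1% Tween 20. Runs 60 min at room temperature; EDTA stop. Microfluidic separation of product from substrate. Duplicate 8-point curves, 0.25 pM–200 μM final, 1–2% DMSO. IC50 from four-parameter logistic fit.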

[2] = target: T2, Aurora kinase B (Homo sapiens, UniProt Q96GD4); test: Inhibition of full-length aurora-B (unknown origin) using 5FAMLRRASLG-CONH2 as substrate after 60 mins
In short: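 Full-length Aurora-B/INCENP complex (1 nM) incubated with 1.5 μM 5FAM-LRRASLG-CONH2 peptide and 15 μM ATP in Tris pH 7.4 buffer with NaCl, MgCl2, DTT, Tween 20. Runs 60 min at room temperature, then EDTA stop. Microfluidic mobility-shift readout of percent conversion. Duplicate 8-point curves, 0.25 pM–200 μM final. IC50 by four-parameter logistic fit.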

[3] = target: T1, Aurora kinase A; test: Inhibition of autophosphorylation of N-terminal Myc tagged aurora-A at T288 in human HCT116 cells after 2 hrs; format: cell-based, HCT-116
In short: (§1)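 Cells transfected with Myc-tagged Aurora-A (wild type or T217E, L215R, R220K mutants) and treated with inhibitor concentrations for 2 h. Lysed in LDS buffer; SDS-type PAGE and western blot. Blots probed for P-T288 (Aurora-A autophosphorylation) and phospho-histone H3 S10 (Aurora-B substrate). Blots quantified; IC50 derived; ratio taken as H3 IC50 over T288 IC50.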

[4] = target: T2, Aurora kinase B; test: Inhibition of N-terminal Myc tagged aurora-B-mediated histone H3 phosphorylation at S10 in human HCT116 cells after 2 hrs; format: cell-based, HCT-116
In short: (§2)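 Cells transfected with N-terminal Myc-tagged Aurora-A (wild type or T217E, L215R or R220K mutant, made by Quikchange mutagenesis), then exposed to a range of inhibitor concentrations for 2 h. Lysed in LDS sample buffer, sonicated, boiled, run on LDS-PAGE and blotted to nitrocellulose. Probed with anti-P-T288 (Aurora-A autophosphorylation) and anti-P-histone H3 S10 (Aurora-B substrate) antibodies. Blots quantified and IC50 fitted.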

[5] = target: T1, Aurora kinase A; test: Inhibition of autophosphorylation of N-terminal Myc tagged aurora-A at T288 in human HeLa cells after 2 hrs; format: cell-based; in short: as §1
[6] = target: T2, Aurora kinase B; test: Inhibition of N-terminal Myc tagged aurora-B-mediated histone H3 phosphorylation at S10 in human HeLa cells after 2 hrs; format: cell-based; in short: as §1
[7] = tested on: HeLa; test: Selectivity ratio of IC50 for aurora-B-mediated histone H3 phosphorylation at S10 in human HeLa cells to IC50 for autophosphorylation of N-terminal Myc tagged aurora-A at T288 in human HeLa cells; format: cell-based; in short: as §1
[8] = target: T3, Aurora kinase A (Homo sapiens) (UniProt O14965); settings: HCT-116, 1.5 uM
T3 sequence (whole entry): T1 sequence (O14965 whole entry)

[9] = target: Vascular endothelial growth factor receptor 1 (Homo sapiens) (UniProt P17948); test: Inhibition of VEGFR1 (unknown origin) at 1 uM
In short: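 110-kinase panel profiling, compounds tested at 1 μM, read as percent inhibition.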

[10] = target: T2, Aurora kinase B; settings: HCT-116, 25 to 50 uM
[11] = target: T2, Aurora kinase B; test: Inhibition of N-terminal Myc tagged aurora-B (unknown origin)-mediated histone H3 phosphorylation at S10 after 2 hrs; in short: as §1
[12] = target: T1, Aurora kinase A; test: Inhibition of autophosphorylation of N-terminal Myc tagged aurora-A at T288 (unknown origin) after 2 hrs; in short: as §1
[13] = species on record: Homo sapiens; test: Selectivity ratio of IC50 for aurora-B (unknown origin)-mediated histone H3 phosphorylation at S10 to IC50 for autophosphorylation of N-terminal Myc tagged aurora-A at T288 (unknown origin); in short: as §1
[14] = Metabolic stability in human liver microsomes at 10 uM after 30 mins; format: ADME; settings: read-out: Stability
In short: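 Mixed-gender pooled human liver microsomes (1 mg/mL) incubated with compound at 10 μM plus NADPH 1 mM, UDPGA 2.5 mM and MgCl2 3 mM in 10 mM PBS at 37 °C, for 0 and 30 min. Cofactor-free controls included. Percent remaining measured by LC/MS.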

[15] = Metabolic stability in CD1 mouse liver microsomes at 10 uM after 30 mins; format: ADME, Microsome; settings: read-out: Stability
In short: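 Compound at 10 μM incubated with male CD1 mouse liver microsomes (1 mg/mL protein) plus NADPH 1 mM, UDPGA 2.5 mM and MgCl2 3 mM in 10 mM PBS at 37 °C, for 0 and 30 min. Controls omit cofactors. Percent remaining measured by LC/MS.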

[16] = target: Aurora kinase A (Homo sapiens, UniProt O14965, R220K); test: Inhibition of autophosphorylation of aurora-A R220K mutant at T288 in human HCT116 cells after 2 hrs; format: cell-based, HCT-116; in short: as §2
[17] = target: T1, Aurora kinase A; test: Inhibition of autophosphorylation of N-terminal Myc tagged wild type aurora-A at T288 in human HCT116 cells after 2 hrs; format: cell-based, HCT-116; in short: as §2
[18] = target: Aurora kinase A (Homo sapiens, UniProt O14965, L215R); test: Inhibition of autophosphorylation of aurora-A L215R mutant at T288 in human HCT116 cells after 2 hrs; format: cell-based, HCT-116; in short: as §2
[19] = target: Aurora kinase A (Homo sapiens, UniProt O14965, T217E); test: Inhibition of autophosphorylation of aurora-A T217E mutant at T288 in human HCT116 cells after 2 hrs; format: cell-based, HCT-116; in short: as §2
[20] = tested on: Mus musculus; test: Oral bioavailability in Balb/C mouse at 5 mg/kg; format: ADME, organism-based; settings: in vivo
In short: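 Female Balb/C mice given 5 mg/kg po or iv in 10% DMSO/5% Tween 20 in saline. Terminal cardiac-puncture plasma taken at 5, 15, 30 min and 1, 2, 4, 6, 24 h. Methanol precipitation with olomoucine internal standard. Analysis by LC/MS (ESI+ MRM).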

T2 sequence (Q96GD4 whole entry): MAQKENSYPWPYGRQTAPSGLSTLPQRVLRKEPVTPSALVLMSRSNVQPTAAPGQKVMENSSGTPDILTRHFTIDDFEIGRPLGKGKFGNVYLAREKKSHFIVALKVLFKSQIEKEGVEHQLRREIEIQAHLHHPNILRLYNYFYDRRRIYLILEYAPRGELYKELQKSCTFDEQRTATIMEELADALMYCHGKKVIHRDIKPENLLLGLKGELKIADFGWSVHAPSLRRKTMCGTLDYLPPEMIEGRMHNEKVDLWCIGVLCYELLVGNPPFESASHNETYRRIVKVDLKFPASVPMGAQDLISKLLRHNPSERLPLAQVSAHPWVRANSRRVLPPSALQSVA
Chain of Aurora kinase A (Homo sapiens, UniProt O14965, T217E) (O14965 whole entry I57V/T217E): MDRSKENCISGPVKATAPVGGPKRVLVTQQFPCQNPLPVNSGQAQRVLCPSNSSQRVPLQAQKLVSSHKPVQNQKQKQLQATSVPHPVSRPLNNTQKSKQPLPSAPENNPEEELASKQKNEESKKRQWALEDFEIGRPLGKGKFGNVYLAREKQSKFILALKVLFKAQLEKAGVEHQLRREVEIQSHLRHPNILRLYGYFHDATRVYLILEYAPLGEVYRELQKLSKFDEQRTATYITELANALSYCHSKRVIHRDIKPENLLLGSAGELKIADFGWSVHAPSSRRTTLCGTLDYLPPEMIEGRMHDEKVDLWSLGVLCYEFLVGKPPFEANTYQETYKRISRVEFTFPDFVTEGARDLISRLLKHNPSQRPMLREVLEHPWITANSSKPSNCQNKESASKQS
Chain of Aurora kinase A (Homo sapiens, UniProt O14965, L215R) (O14965 whole entry I57V/L215R): as the sequence (O14965 whole entry I57V/T217E) above, with L215R, E217T counted along it
Chain of Aurora kinase A (Homo sapiens, UniProt O14965, R220K) (O14965 whole entry I57V/R220K): as the sequence (O14965 whole entry I57V/T217E) above, with E217T, R220K counted along it
Chain of Vascular endothelial growth factor receptor 1 (Homo sapiens) (P17948 whole entry): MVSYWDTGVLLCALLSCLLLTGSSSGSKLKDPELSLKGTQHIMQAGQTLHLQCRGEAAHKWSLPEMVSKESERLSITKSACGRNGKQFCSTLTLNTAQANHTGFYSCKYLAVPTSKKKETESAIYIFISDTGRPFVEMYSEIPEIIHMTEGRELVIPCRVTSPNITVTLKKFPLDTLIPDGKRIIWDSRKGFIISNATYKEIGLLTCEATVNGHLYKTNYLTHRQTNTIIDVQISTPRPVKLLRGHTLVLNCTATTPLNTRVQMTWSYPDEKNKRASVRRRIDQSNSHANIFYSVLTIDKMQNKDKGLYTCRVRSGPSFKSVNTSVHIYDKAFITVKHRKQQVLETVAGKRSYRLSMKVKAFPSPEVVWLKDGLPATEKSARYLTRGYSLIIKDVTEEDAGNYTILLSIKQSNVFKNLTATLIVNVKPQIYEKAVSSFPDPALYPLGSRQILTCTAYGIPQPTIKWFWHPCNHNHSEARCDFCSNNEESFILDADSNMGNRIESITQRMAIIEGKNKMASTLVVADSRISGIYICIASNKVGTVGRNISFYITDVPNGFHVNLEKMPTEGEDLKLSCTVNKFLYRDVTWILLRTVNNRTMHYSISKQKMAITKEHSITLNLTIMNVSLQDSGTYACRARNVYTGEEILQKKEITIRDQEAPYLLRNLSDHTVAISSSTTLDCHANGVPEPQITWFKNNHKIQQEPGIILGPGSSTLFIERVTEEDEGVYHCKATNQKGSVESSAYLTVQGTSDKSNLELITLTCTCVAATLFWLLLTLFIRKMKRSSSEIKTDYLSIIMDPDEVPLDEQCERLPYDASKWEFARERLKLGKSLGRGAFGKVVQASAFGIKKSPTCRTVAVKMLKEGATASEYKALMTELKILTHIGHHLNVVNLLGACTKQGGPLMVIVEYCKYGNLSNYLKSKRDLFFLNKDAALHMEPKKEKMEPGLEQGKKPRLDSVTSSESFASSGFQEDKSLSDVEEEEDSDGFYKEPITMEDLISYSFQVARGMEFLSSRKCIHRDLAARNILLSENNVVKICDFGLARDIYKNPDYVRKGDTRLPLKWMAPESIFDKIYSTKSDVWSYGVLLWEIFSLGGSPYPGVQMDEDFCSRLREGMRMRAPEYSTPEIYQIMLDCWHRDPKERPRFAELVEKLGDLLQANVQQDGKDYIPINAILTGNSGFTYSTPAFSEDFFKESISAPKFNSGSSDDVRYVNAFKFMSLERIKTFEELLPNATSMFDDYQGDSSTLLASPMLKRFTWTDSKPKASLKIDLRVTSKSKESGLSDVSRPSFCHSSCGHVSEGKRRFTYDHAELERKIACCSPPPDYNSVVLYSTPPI

Compound: CC(=O)N[C@@H]1CCN(c2c(Cl)cnc3[nH]c(-c4cn(C)nc4C)nc23)C1
- IC50 [1]: 4 nM
- IC50 [2]: 2 nM

Compound: Cc1cc(NC(=O)c2ccc(Oc3c(Cl)cnc4nc(-c5cn(C)nc5C)[nH]c34)cc2)on1
- IC50 [3]: 95 nM
- IC50 [1]: 71 nM
- IC50 [2]: 693 nM
- IC50 [4]: 4930 nM

Compound: CC(=O)NC[C@@H]1CCN(c2c(Cl)cnc3nc(-c4cn(C)nc4C)[nH]c23)C1
- IC50 [1]: 9 nM
- IC50 [2]: 7 nM

Compound: Cc1nn(C)cc1-c1nc2c(N3CCC[C@H](CNS(C)(=O)=O)C3)c(Cl)cnc2[nH]1
- IC50 [1]: 5 nM
- IC50 [2]: 8 nM

Compound: Cc1nn(C)cc1-c1nc2ncc(Cl)c(Oc3ccc(C(=O)Nc4ccncc4)cc3)c2[nH]1
- IC50 [1]: 190 nM
- IC50 [2]: 3450 nM
- IC50 [5]: 580 nM
- IC50 [6]: 19700 nM

Compound: CC(=O)NCc1cccc(-c2c(-c3cnn(C)c3)[nH]c3ncc(Cl)cc23)c1
- IC50 [1]: 118 nM
- IC50 [2]: 97 nM

Compound: Cc1nn(C)cc1-c1nc2c(Oc3ccc(C(=O)NCc4ccccc4)cc3)c(Cl)cnc2[nH]1
- IC50 [1]: 204 nM
- IC50 [2]: 3910 nM

Compound: Cc1nn(C)cc1-c1nc2c(N(C)Cc3ccccc3)c(Cl)cnc2[nH]1
- IC50 [1]: 255 nM
- IC50 [2]: 169 nM

Compound: O=C(Nc1ccccc1)c1ccc(Oc2c(Cl)cnc3nc[nH]c23)cc1
- IC50 [1]: 25800 nM

Compound: Cn1cc(-c2[nH]c3ncc(Cl)cc3c2-c2cccc(CNS(C)(=O)=O)c2)cn1
- IC50 [1]: 211 nM
- IC50 [2]: 441 nM

Compound: CC(=O)N[C@H]1CCN(c2c(Cl)cnc3[nH]c(-c4cn(C)nc4C)nc23)C1
- IC50 [1]: 270 nM
- IC50 [2]: 80 nM

Compound: Cc1nn(C)cc1-c1nc2c(Oc3ccc(C(=O)Nc4cccnc4)cc3)c(Cl)cnc2[nH]1
- IC50 [1]: 58 nM
- IC50 [2]: 1680 nM
- Ratio IC50 [7]: 70
- IC50 [5]: 280 nM
- IC50 [6]: 19700 nM

Compound: Cc1nn(C)cc1-c1nc2c(Oc3ccc(C(=O)Nc4ccncc4)cc3)c(Cl)cnc2[nH]1
- Ratio IC50 [7]: 34

Compound: Cc1nn(C)cc1-c1nc2c(Oc3ccc(C(=O)NC4CCC4)cc3)c(Cl)cnc2[nH]1
- inhibition [8]: Active
- inhibition [9]: > 80%
- Ratio IC50 [7]: 346
- inhibition [10]: Active

Compound: Cc1nn(C)cc1-c1nc2c(Nc3ccc(C(=O)Nc4ccccc4)cc3)c(Cl)cnc2[nH]1
- IC50 [11]: 18600 nM
- IC50 [12]: 320 nM
- IC50 [1]: 75 nM
- IC50 [2]: 4120 nM
- Ratio IC50 [13]: 58

Compound: Cc1nn(C)cc1-c1nc2ncc(Cl)c(Oc3ccc(C(=O)NC4CCC4)cc3)c2[nH]1
- remaining at 0.5 h, 10 µM [14]: 22%
- IC50 [1]: 15 nM
- IC50 [2]: 3050 nM
- remaining at 0.5 h, 10 µM [15]: 28%
- IC50 [16]: 42 nM
- IC50 [5]: 70 nM
- IC50 [6]: 24200 nM
- IC50 [17]: 36 nM
- IC50 [18]: 43 nM
- IC50 [19]: 2290 nM
- F [20]: 14%

Compound: Cc1nn(C)cc1-c1nc2ncc(Cl)c(Oc3ccc(C(=O)N4CCCC4)cc3)c2[nH]1
- IC50 [1]: 45 nM
- IC50 [2]: 1820 nM

Compound: Cc1nn(C)cc1-c1nc2c(Oc3ccc(C(=O)Nc4ccccc4)cc3)ccnc2[nH]1
- IC50 [1]: 618 nM

Compound: COc1ccc(-c2[nH]c3ncc(Cl)cc3c2-c2cccc(CNC(C)=O)c2)cc1
- IC50 [1]: 743 nM
- IC50 [2]: 1090 nM

Compound: COc1ccc(-c2[nH]c3ncc(Cl)cc3c2-c2cccc(CNS(C)(=O)=O)c2)cc1
- IC50 [1]: 1940 nM
- IC50 [2]: 7100 nM

Compound: Cc1nn(C)cc1-c1nc2ncc(Cl)c(N3CCC[C@@H](CNS(C)(=O)=O)C3)c2[nH]1
- IC50 [1]: 7 nM
- IC50 [2]: 17 nM

Compound: Cc1nn(C)cc1-c1nc2c(N3CCC[C@H](CN(C)S(C)(=O)=O)C3)c(Cl)cnc2[nH]1
- IC50 [1]: 5 nM
- IC50 [2]: 9 nM
